Measured values: paper PMC11959361 (RSC Advances, 2025)

Assays:
[1] = system: C26 (colon carcinoma) cell line; assay: MTT cytotoxicity assay, C26; type: cell-based; conditions: 24 h
Summary of the method: (§1)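 Cells seeded at 5000 per well in Eagle's MEM with 10% fetal calf serum, 2 mM L-glutamine, penicillin and streptomycin, then held 24 h at 37 °C, 5% CO2. Serial concentrations of test compound in DMSO were added for 24 h, with PTX and DOX as references. MTT was added for 4 h at 37 °C. Formazan was dissolved in ethanol and read at 570 nm. Percent inhibition was computed against control and blank.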

[2] = system: BAEC (bovine aorta endothelial) normal cell line; assay: MTT cytotoxicity assay, BAEC normal cells; type: cell-based; conditions: 24 h with compound, IC50 ± SEM
Summary of the method: as §1

[3] = system: MCF7 (human breast cancer) cell line; assay: MTT cytotoxicity assay, MCF7; type: cell-based; conditions: MCF7, 24 h
Summary of the method: as §1

MCF7 and C26 cell lines = assay: MTT cytotoxicity, stated over both cancer cell lines together; type: cell-based; conditions: Homo sapiens, MCF7, read-out: IC50 over MCF7 and C26
Summary of the method: as §1

[4] = system: MCF7, A549 (non-small cell lung cancer) and HDFs (non-cancerous human dermal fibroblasts); conditions: doxorubicin value compared for healthy cells ref 20; cited from earlier work

With `O=[N+]([O-])c1ccc(Nc2nc(N3CCCCC3)nc(N3CCCCC3)n2)cc1` [2e, N-(4-Nitrophenyl)-4,6-di(piperidin-1-yl)-1,3,5-triazin-2-amine] the IC50 [1] was 8.28 ± 1.9 µM, the IC50 ([2]; Bos taurus, BAEC, 24 h) was 315 ± 9.53 µM and the IC50 [3] was 26.1 ± 1.86 µM.
With `CC(=O)O[C@H]1C(=O)[C@@]2(C)[C@H]([C@H](OC(=O)c3ccccc3)[C@]3(O)C[C@H](OC(=O)[C@H](O)[C@@H](NC(=O)c4ccccc4)c4ccccc4)C(C)=C1C3(C)C)[C@]1(OC(C)=O)CO[C@@H]1C[C@@H]2O` [PTX, Paclitaxel, reference compound] the IC50 (MCF7 and C26 cell lines) was 2.35 to 4.32 µM, the IC50 [1] was 4.32 ± 0.52 µM and the IC50 ([2]; Bos taurus, BAEC, 24 h) was 2.67 ± 0.41 µM. For the same compound, the IC50 [3] was 2.35 ± 0.14 µM.
In the case of `COc1cccc2c1C(=O)c1c(O)c3c(c(O)c1C2=O)C[C@@](O)(C(=O)CO)C[C@@H]3O[C@H]1C[C@H](N)[C@H](O)[C@H](C)O1` [DOX, Doxorubicin, reference compound], the IC50 [4] is given as 0.42 µM, the IC50 (MCF7 and C26 cell lines) is given as 8.06 to 10.5 µM and the IC50 [1] is given as 8.06 ± 1.02 µM. It also gave an IC50 ([2]; Bos taurus, BAEC, 24 h) of 4.79 ± 0.53 µM and an IC50 [3] of 10.5 ± 0.86 µM.
Compound `Fc1ccc(Nc2nc(N3CCOCC3)nc(N3CCOCC3)n2)cc1` [3b, N-(4-Fluorophenyl)-4,6-dimorpholino-1,3,5-triazin-2-amine] has an IC50 [1] of 24.5 ± 0.86 µM, an IC50 ([2]; Bos taurus, BAEC, 24 h) of 7.98 ± 0.97 µM and an IC50 [3] of 6.19 ± 1.2 µM.
For `Cc1ccc(Nc2nc(N3CCOCC3)nc(N3CCOCC3)n2)cc1` [3d, 4,6-Dimorpholino-N-(p-tolyl)-1,3,5-triazin-2-amine], the IC50 [1] was 16.3 ± 2.22 µM, the IC50 ([2]; Bos taurus, BAEC, 24 h) was 0.57 ± 0.24 µM and the IC50 [3] was 22.3 ± 1.49 µM.
For `Fc1ccc(Nc2nc(Cl)nc(Cl)n2)cc1` [1b, 4,6-Dichloro-N-(4-fluorophenyl)-1,3,5-triazin-2-amine], the IC50 [1] was 9.1 ± 0.61 µM and the IC50 [3] was 7.89 ± 1.8 µM.
In the case of `Cc1ccc(Nc2nc(N3CCCCC3)nc(N3CCCCC3)n2)cc1` [2d, 4,6-Di(piperidin-1-yl)-N-(p-tolyl)-1,3,5-triazin-2-amine], the IC50 [1] is reported as 0.38 ± 0.23 µM, the IC50 ([2]; Bos taurus, BAEC, 24 h) is reported as 1.84 ± 0.64 µM and the IC50 [3] is reported as 6.54 ± 1.16 µM.
For `Cc1ccc(Nc2nc(Cl)nc(Cl)n2)cc1` [1d, 4,6-Dichloro-N-(p-tolyl)-1,3,5-triazin-2-amine], the IC50 [1] was 9.99 ± 0.59 µM and the IC50 [3] was 0.2 ± 0.11 µM.
In the case of `Clc1ccc(Nc2nc(Cl)nc(Cl)n2)cc1` [1a, 4,6-Dichloro-N-(4-chlorophenyl)-1,3,5-triazin-2-amine], the IC50 [1] is reported as 13.5 ± 0.24 µM and the IC50 [3] is reported as 5.35 ± 1.05 µM.
Compound `COc1ccc(Nc2nc(N3CCOCC3)nc(N3CCOCC3)n2)cc1` [3c, N-(4-Methoxyphenyl)-4,6-dimorpholino-1,3,5-triazin-2-amine] has an IC50 [1] of 76.8 ± 8.45 µM, an IC50 ([2]; Bos taurus, BAEC, 24 h) of 2.01 ± 0.59 µM and an IC50 [3] of 43.5 ± 4.23 µM.
Compound `Fc1ccc(Nc2nc(N3CCCCC3)nc(N3CCCCC3)n2)cc1` [2b, N-(4-Fluorophenyl)-4,6-di(piperidin-1-yl)-1,3,5-triazin-2-amine] has an IC50 [1] of 33.6 ± 1.86 µM, an IC50 ([2]; Bos taurus, BAEC, 24 h) of 21.2 ± 2.4 µM and an IC50 [3] of 32.9 ± 4.23 µM.
For `Clc1ccc(Nc2nc(N3CCOCC3)nc(N3CCOCC3)n2)cc1` [3a, N-(4-Chlorophenyl)-4,6-dimorpholino-1,3,5-triazin-2-amine], the IC50 [1] was 1.21 ± 0.47 µM, the IC50 ([2]; Bos taurus, BAEC, 24 h) was 41.2 ± 2.55 µM and the IC50 [3] was 42.4 ± 4.48 µM.
Compound `O=[N+]([O-])c1ccc(Nc2nc(Cl)nc(Cl)n2)cc1` [1e, 4,6-Dichloro-N-(4-nitrophenyl)-1,3,5-triazin-2-amine] has an IC50 [1] of 48.3 ± 1.94 µM and an IC50 [3] of 10.3 ± 1.51 µM.
`COc1ccc(Nc2nc(Cl)nc(Cl)n2)cc1` [1c, 4,6-Dichloro-N-(4-methoxyphenyl)-1,3,5-triazin-2-amine] gave an IC50 [1] of 9.89 ± 0.17 µM and an IC50 [3] of 1.77 ± 0.05 µM.
Compound `COc1ccc(Nc2nc(N3CCCCC3)nc(N3CCCCC3)n2)cc1` [2c, N-(4-Methoxyphenyl)-4,6-di(piperidin-1-yl)-1,3,5-triazin-2-amine] has an IC50 [1] of 99.4 ± 14.1 µM, an IC50 ([2]; Bos taurus, BAEC, 24 h) of 15.1 ± 1.98 µM and an IC50 [3] of 50.9 ± 8.54 µM.
In the case of `Clc1ccc(Nc2nc(N3CCCCC3)nc(N3CCCCC3)n2)cc1` [2a, N-(4-Chlorophenyl)-4,6-di(piperidin-1-yl)-1,3,5-triazin-2-amine], the IC50 [1] is reported as 47.5 ± 2.86 µM, the IC50 ([2]; Bos taurus, BAEC, 24 h) is reported as 49 ± 3.16 µM and the IC50 [3] is reported as 23.6 ± 2.56 µM.
In the case of `O=[N+]([O-])c1ccc(Nc2nc(N3CCOCC3)nc(N3CCOCC3)n2)cc1` [3e, 4,6-Dimorpholino-N-(4-nitrophenyl)-1,3,5-triazin-2-amine], the IC50 [1] is reported as 14.7 ± 1.7 µM, the IC50 [2] is reported as 86.3 ± 6.79 µM and the IC50 ([2]; Bos taurus, BAEC, 24 h) is reported as 86.2 µM. It also gave an IC50 [3] of 13.7 ± 1.96 µM.
